In data set [1] the test system is ERK2. As to conditions: read-out: IC50 for ERK2; ref Morris et al., 2013; cited from earlier work.
The test system of data set [2] is primary mouse microglia. Kind of data set: qRT-PCR of homeostatic and DAM genes in primary microglia. The class given is cell-based. The settings on record: dose ranges between 4 and 50 nM, IFNγ-stimulated conditions; Figure S6. In short, it runs like this:
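Mouse brain microglia were purified by CD11b+ MACS selection, plated on poly-L-lysine and cultured at 37°C. After 24 hr, half the medium was replaced and the ERK1/2 inhibitor added. Cells were preincubated 1 hr, then stimulated with 1 ng/ml IFNγ for 24 hr, matching the NanoString culture conditions. RNA was isolated and checked for concentration and purity by spectrophotometry before qRT-PCR.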
On the technique in general: Quantitative PCR measures a nucleic acid by following its amplification.

The subject of data set [3] is primary mouse microglia. Kind of data set: Microglia-neuron coculture assay of neuronal phagocytosis. As to conditions: 1 μM inhibitor, without IFNγ treatment; 24 hr coculture; Figure 5e. The class given is cell-based.
In data set [4] the test system is primary mouse microglia. Kind of data set: Flow cytometric assay of microglial viability. Format: cell-based. As to conditions: 1 μM inhibitor, with or without 1 ng/ml IFNγ, 24 hr; Figure S2.
The subject of data set [5] is ERK1. As to conditions: read-out: IC50 for ERK1; ref Morris et al., 2013; cited from earlier work.

Consider one compound from PMC8919593 (Journal of neuroscience research, 2021).

Molecules are shown by their SMILES.

A word on the IC50: it is the concentration needed to halve the response being measured. Consider `O=C(Nc1ccc2[nH]nc(-c3ccncc3)c2c1)[C@@H]1CCN(CC(=O)N2CCN(c3ccc(-c4ncccn4)cc3)CC2)C1` [SCH772984], for which the IC50 in data set [1] was 1 nM; in data set [5], 4 nM. Further, in data set [2], the “gene expression of Ptgs2 (pro-inflammatory DAM gene)” value was “inhibited gene expression of Ptgs2”. The “microglial phagocytosis of N2a cells” value in data set [3] is on record as “significantly reduced microglial phagocytosis of N2a cells”. Also, in data set [4], the “cell health and viability of microglia” value was “minimally impacted cell health and viability”.
